# Measured values from article PMC7238799 (Pulmonary Circulation, 2020).
# What was measured:
# [1] = Multiple ascending dose; assay type: in vivo, human; conditions: for Accumulation in plasma exposure (AUC): approximate
# In short: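 Healthy subjects were randomized to test compound or placebo by oral immediate-release capsule in the fasted state. In Cohorts 1–2 (2:1), 50 µg QD escalated to 100, 200, 300 and 400 µg every sixth day if tolerated. In Cohort 3 (4:1), 10 µg BID escalated to 20, 30, 40, 50 and 70 µg. K₂EDTA blood was drawn pre-dose and 0.25–24 h post-dose.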
# [2] = test system: rat monocrotaline model of PAH; conditions: oral; cited from earlier work
# [3] = test system: plasma protein; conditions: animals and humans; cited from earlier work
# [4] = cited from earlier work
# [5] = test system: healthy subjects; assay: Multiple ascending dose; assay type: in vivo, human; conditions: Cohort 3, BID, all dose levels, n = 20
# In short: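 Subjects on test compound or placebo were domiciled up to 31 days (QD Cohorts 1–2) or 34 days (BID Cohort 3), with a 48-h drug-free follow-up. Monitoring at multiple time points covered adverse events, vital signs, 12-lead ECG with intensive ECG monitoring in all cohorts, and safety labs (serum chemistry, hematology, urinalysis). Data were summarized descriptively by treatment group.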
# [6] = 10 µg BID, steady state, n = 20, mean (SD)
# [7] = 30 µg QD, steady state, n = 3, mean (SD)
# [8] = 40 µg BID, steady state, n = 9, mean (SD)
# [9] = 50 µg BID, steady state, n = 6, mean (SD)
# [10] = 50 µg QD, steady state, n = 16, mean (SD)
# [11] = 100 µg QD, steady state, n = 7, mean (SD)
# [12] = 300 µg QD, steady state, single subject
# [13] = 400 µg QD, near steady-state (Day 21, first day at this dose), single subject
structure (smiles),measurement,setting,value
O=C(O)COC[C@H]1CC[C@H](COC(=O)N(c2ccccc2)c2ccc(Cl)cc2)CC1 [ralinepag],Mean steady-state accumulation of total plasma exposure (AUC),[1]; 10 µg BID,2.64 fold
same,Accumulation ratio Rac(Cmax),[1]; [6],2.07 (0.40)
same,PTR (peak-to-trough plasma concentration ratio),[1]; [6],2.04 (0.32)
same,PTR (peak-to-trough plasma concentration ratio),"[1]; 20 µg BID, steady state, n = 20, mean (SD)",1.97 (0.26)
same,PTR (peak-to-trough plasma concentration ratio),"[1]; 30 µg BID, steady state, n = 10, mean (SD)",1.95 (0.22)
same,"Ctrough,ss",[1]; [7],0.72 (0.20) ng/mL
same,PTR (peak-to-trough plasma concentration ratio),[1]; [7],3.34 (1.20)
same,"Ctrough,ss",[1]; [8],1.51 (0.57) ng/mL
same,PTR (peak-to-trough plasma concentration ratio),[1]; [8],2.28 (0.40)
same,"Ctrough,ss",[1]; [9],2.32 (0.78) ng/mL
same,PTR (peak-to-trough plasma concentration ratio),[1]; [9],2.00 (0.43)
same,Mean EHL,[1]; 50 µg QD,18.4 h
same,Mean steady-state accumulation of total plasma exposure (AUC),[1]; 50 µg QD,1.69 fold
same,Accumulation ratio Rac(AUC),[1]; [10],1.69 (0.24)
same,Accumulation ratio Rac(Cmax),[1]; [10],1.54 (0.31)
same,"Ctrough,ss",[1]; [10],0.76 (0.37) ng/mL
same,PTR (peak-to-trough plasma concentration ratio),[1]; [10],4.33 (2.12)
same,PTR (peak-to-trough plasma concentration ratio),"[1]; 70 µg BID, steady state, single subject",2.36
same,"Ctrough,ss",[1]; [11],1.39 (0.68) ng/mL
same,PTR (peak-to-trough plasma concentration ratio),[1]; [11],4.49 (2.66)
same,"Ctrough,ss",[1]; [12],5.14 ng/mL
same,PTR (peak-to-trough plasma concentration ratio),[1]; [12],3.42
same,"Ctrough,ss",[1]; [13],6.13 ng/mL
same,PTR (peak-to-trough plasma concentration ratio),[1]; [13],3.70
same,"Dose proportionality of Cmax,ss, Ctrough,ss and AUC0–τ,ss",[1]; 10–50 µg BID dose range,approximately dose proportional
same,"Dose proportionality of Cmax,ss, Ctrough,ss and AUC0–τ,ss",[1]; 50–300 µg QD dose range,approximately dose-proportional
same,Accumulation in plasma exposure (AUC),[1]; BID (Q12 hours) dosing,~2.6 fold
same,"Steady-state peak-to-trough ratio, range across doses","[1]; BID dosing, Cohort 3",1.95–2.36
same,Accumulation in plasma exposure (AUC),[1]; QD (Q24 hours) dosing,~1.7 fold
same,"Steady-state peak-to-trough ratio, range across doses","[1]; QD dosing, Cohorts 1 and 2 combined",3.34–4.49
same,Half-life,"[1]; both, human, plasma, oral",17.5 to 18.4 h
same,AUC,"[1]; human, plasma, oral, 10 ug, AUC0–τ, 10 µg BID, Study Day 1 (non-steady-state), τ 12 h, n = 20, mean (SD)",2.51 ng·h/mL
same,AUC,"[1]; human, plasma, oral, 10 ug, AUC0–τ,ss, 10 µg BID, steady state, τ 12 h, n = 20, mean (SD)",6.68 ng·h/mL
same,Cmax,"[1]; human, plasma, oral, 10 ug, Cmax, 10 µg BID, Study Day 1 (non-steady-state), n = 20, mean (SD)",0.412 ng/mL
same,Cmax,"[1]; human, plasma, oral, 10 ug, Cmax,ss, 10 µg BID, steady state, n = 20, mean (SD)",0.86 ng/mL
same,Tmax,"[1]; human, plasma, oral, 10 ug, Tmax, 10 µg BID, Study Day 1 (non-steady-state), n = 20, median (min–max)",1 h
same,Tmax,"[1]; human, plasma, oral, 10 ug, Tmax,ss, 10 µg BID, steady state, n = 20, median (min–max)",1 h
same,Cmax,"[1]; human, plasma, oral, 20 ug, Cmax,ss, 20 µg BID, steady state, n = 20, mean (SD)",1.8 ng/mL
same,AUC,"[1]; human, plasma, oral, 30 ug, AUC0-τ,ss, 30 µg QD, steady state, τ 24 h, n = 3, mean (SD)",24.8 ng·h/mL
same,Cmax,"[1]; human, plasma, oral, 30 ug, Cmax,ss, 30 µg BID, steady state, n = 10, mean (SD)",2.12 ng/mL
same,Cmax,"[1]; human, plasma, oral, 30 ug, Cmax,ss, 30 µg QD, steady state, n = 3, mean (SD)",2.29 ng/mL
same,Tmax,"[1]; human, plasma, oral, 30 ug, Tmax,ss, 30 µg QD, steady state, n = 3, median (min – max)",1 h
same,Cmax,"[1]; human, plasma, oral, 40 ug, Cmax,ss, 40 µg BID, steady state, n = 9, mean (SD)",3.31 ng/mL
same,AUC,"[1]; human, plasma, oral, 50 ug, AUC0-τ, 50 µg QD, Study Day 1 (non-steady-state), τ 24 h, n = 20, mean (SD)",15.9 ng·h/mL
same,AUC,"[1]; human, plasma, oral, 50 ug, AUC0-τ,ss, 50 µg QD, steady state, τ 24 h, n = 16, mean (SD)",26.2 ng·h/mL
same,AUC,"[1]; human, plasma, oral, 50 ug, AUC0–τ,ss, 50 µg BID, steady state, τ 12 h, n = 6, mean (SD)",36 ng·h/mL
same,Cmax,"[1]; human, plasma, oral, 50 ug, Cmax, 50 µg QD, Study Day 1 (non-steady-state), n = 20, mean (SD)",1.88 ng/mL
same,Cmax,"[1]; human, plasma, oral, 50 ug, Cmax,ss, 50 µg BID, steady state, n = 6, mean (SD)",4.43 ng/mL
same,Cmax,"[1]; human, plasma, oral, 50 ug, Cmax,ss, 50 µg QD, steady state, n = 16, mean (SD)",2.74 ng/mL
same,Tmax,"[1]; human, plasma, oral, 50 ug, Tmax, 50 µg QD, Study Day 1 (non-steady-state), n = 20, median (min – max)",2 h
same,Tmax,"[1]; human, plasma, oral, 50 ug, Tmax,ss, 50 µg BID, steady state, n = 6, median (min–max)",1.25 h
same,Tmax,"[1]; human, plasma, oral, 50 ug, Tmax,ss, 50 µg QD, steady state, n = 16, median (min – max)",1.25 h
same,AUC,"[1]; human, plasma, oral, 70 ug, AUC0–τ,ss, 70 µg BID, steady state, τ 12 h, single subject",25.2 ng·h/mL
same,Cmax,"[1]; human, plasma, oral, 70 ug, Cmax,ss, 70 µg BID, steady state, single subject",4.22 ng/mL
same,Tmax,"[1]; human, plasma, oral, 70 ug, Tmax,ss, 70 µg BID, steady state, single subject",1.5 h
same,AUC,"[1]; human, plasma, oral, 100 ug, AUC0-τ,ss, 100 µg QD, steady state, τ 24 h, n = 7, mean (SD)",48.6 ng·h/mL
same,Cmax,"[1]; human, plasma, oral, 100 ug, Cmax,ss, 100 µg QD, steady state, n = 7, mean (SD)",5.15 ng/mL
same,Tmax,"[1]; human, plasma, oral, 100 ug, Tmax,ss, 100 µg QD, steady state, n = 7, median (min – max)",1.5 h
same,AUC,"[1]; human, plasma, oral, 300 ug, AUC0-τ,ss, 300 µg QD, steady state, τ 24 h, single subject",181 ng·h/mL
same,Cmax,"[1]; human, plasma, oral, 300 ug, Cmax,ss, 300 µg QD, steady state, single subject",17.6 ng/mL
same,Tmax,"[1]; human, plasma, oral, 300 ug, Tmax,ss, 300 µg QD, steady state, single subject",4 h
same,Efficacy in rat monocrotaline model of PAH,[2],dose-dependent oral efficacy
same,Plasma protein binding,[3],~99%
same,Enterohepatic recirculation,[4]; animals,observed
same,Oral bioavailability,"[4]; mouse, rat, dog, and monkey",moderate to high
same,"Abdominal distention, subjects (%)",[5],0
same,"Abdominal pain, subjects (%)",[5],4 (20%)
same,"Acne, subjects (%)",[5],2 (10%)
same,"Application site dermatitis, subjects (%)",[5],0
same,"Arthralgia, subjects (%)",[5],9 (45%)
same,"Asthenia, subjects (%)",[5],0
same,"Back pain, subjects (%)",[5],2 (10%)
same,"Chapped lips, subjects (%)",[5],2 (10%)
same,"Chest pain, subjects (%)",[5],1 (5%)
same,"Chromaturia, subjects (%)",[5],2 (10%)
same,"Constipation, subjects (%)",[5],1 (5%)
same,"Decreased appetite, subjects (%)",[5],1 (5.0%)
same,"Dermatitis contact, subjects (%)",[5],2 (10%)
